From PubChem
A selection: hits, their analogues and other compounds. The true share with any hit is near 3.5%.
RGS4 block = inhibitors of human RGS4; HEK293 M3R/RGS4 inducible, Fluo-4 calcium flux; stronger effect = higher value; triggered by carbachol at its EC20; P49798; B-score at 10 µM; 0.45% of 310,000 active; AID 463165;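 active = B-score, a plate-corrected calcium signal, over three deviations above library mean, with baseline fluorescence within five deviations of library mean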;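 also: RGS4 expression induced by doxycycline in cells with stable M3 receptor; B-score is computed from the integrated fluorescence ratio over baseline after carbachol; higher B-score means a larger calcium signal and so more RGS4 inhibition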
RGS4 act = potentiators or activators of RGS4; HEK293 M3R/inducible RGS4, carbachol calcium flux Fluo4; stronger effect = lower value; B-score at 10 µM; 0.92% of 310,000 active;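 active = B-score of the integrated calcium signal more than 4 SD below the library mean, with starting fluorescence not abnormally high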;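 also: negative B-score means reduced calcium response which marks RGS4 activation or potentiation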
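System – HEK293 FlpIn-TREx cells, stable M3R, doxycycline-inducible RGS4 · Reagent – ECmax carbachol challenge · Times – compound preincubation 20 min at room temperature before agonist · Technique – Fluo4 fluorescence kinetic imaging of calcium · Measure – B score of integrated Fluo4 ratio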
MrgX1 ag = agonists of human MrgX1 receptor; MrgX1-HEK293 cells, Fluo-4 calcium fluorescence, agonist mode; stronger effect = higher value; 0.44% of 310,000 active; AID 588627; Q96LB2; B-score at 10 µM;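 active = calcium response B-score plate-corrected fluorescence ratio at least 3 library SD, with starting fluorescence B-score inside 5 SD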
Target sequence (Q96LB2 whole entry, looked up): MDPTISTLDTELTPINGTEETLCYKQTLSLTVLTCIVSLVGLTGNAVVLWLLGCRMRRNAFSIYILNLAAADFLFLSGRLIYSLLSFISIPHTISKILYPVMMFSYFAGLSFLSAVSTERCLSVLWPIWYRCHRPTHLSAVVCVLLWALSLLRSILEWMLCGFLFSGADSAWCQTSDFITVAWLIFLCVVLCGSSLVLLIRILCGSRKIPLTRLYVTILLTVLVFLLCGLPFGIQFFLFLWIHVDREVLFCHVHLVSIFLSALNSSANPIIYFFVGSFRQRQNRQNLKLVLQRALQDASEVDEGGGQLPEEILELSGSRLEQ
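Material – MrgX1-expressing HEK293 cells · Input – 15,000 cells seeded per well · Dosing – compound as first of three additions · Times – overnight seeding, then 1 h dark dye loading · Measured by – kinetic Fluo-4 NW fluorescence of intracellular calcium · Read-out – B-scored fluorescence response ratio · Benchmarks – positive and negative control wells on each plate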
MrgX1 PAM = human MrgX1 positive allosteric modulation, primary screen | B-score at 10 µM | Q96LB2 | AID 588675 | 0.63% of 310,000 active | MrgX1-HEK293, Fluo-4 calcium flux, FDSS; stronger effect = higher value;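 active = plate-corrected calcium response at least 3 library SD above typical, normal starting fluorescence, not activating the receptor alone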;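 also: compound read alongside a low EC10 to EC30 dose of BAM8-22 agonist; peak minus trough fluorescence over baseline measured at the second addition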
MrgX1 antagonist = human MrgX1 receptor antagonism, primary screen | Q96LB2 | MRGX1-HEK293 calcium flux, Fluo-4, BAM8-22 antagonism; stronger effect = lower value | B-score at 10 µM | 1.3% of 310,000 active | AID 588676;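 active = calcium-response B-score plate-corrected more than 3 library SD below zero, starting fluorescence within 5 deviations, no agonist response on first addition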;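 also: peak minus trough fluorescence over baseline after final BAM8-22 challenge near maximal dose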
Starred values were filed as active, the others as inactive.

What do the screens show for `Cc1ccc(N=C(NOCc2ccc(Cl)cc2Cl)c2nonc2N)c(C)c1`?
RGS4 block: inactive; RGS4 act: -7.6*; MrgX1 ag: inactive; MrgX1 PAM: inactive; MrgX1 antagonist: inactive

How did O=C(Nc1cccc(Cl)c1)c1cc(N=Nc2ccc([N+](=O)[O-])cc2Cl)ccc1O do in these assays?
RGS4 block: inactive; RGS4 act: inactive; MrgX1 ag: inactive; MrgX1 PAM: inactive; MrgX1 antagonist: -4.6*

What do the screens show for `Cc1ccc(NC(=O)c2nn(C34CC5CC(CC(C5)C3)C4)cc2[N+](=O)[O-])cc1`?
RGS4 block: inactive; RGS4 act: inactive; MrgX1 ag: inactive; MrgX1 PAM: inactive; MrgX1 antagonist: -5*

Results for COCCn1c(SCC(=O)NCC2CCCO2)nc2c(c1=O)SCC2 (configuration not stated) ?
RGS4 block: inactive; RGS4 act: inactive; MrgX1 ag: inactive; MrgX1 PAM: inactive; MrgX1 antagonist: inactive

Results for O=C1CSC(c2ccccc2Br)N1c1ccc(Cl)cn1 (configuration not stated) ?
RGS4 block: inactive; RGS4 act: -7*; MrgX1 ag: inactive; MrgX1 PAM: inactive; MrgX1 antagonist: inactive

What do the screens show for `O=[N+]([O-])c1ccc(N/N=C/c2cn(-c3ccccc3)nc2-c2ccccc2)cc1`?
RGS4 block: inactive; RGS4 act: inactive; MrgX1 ag: inactive; MrgX1 PAM: inactive; MrgX1 antagonist: -4.5*

What do the screens show for `COc1ccc(/C=N/n2c(C)nnc2C)c(OC)c1`?
RGS4 block: inactive; RGS4 act: inactive; MrgX1 ag: inactive; MrgX1 PAM: inactive; MrgX1 antagonist: inactive

How did Cc1ccc(-n2nc3c(=O)n(C(C)C(=O)NCCCc4ccccc4)nc(C)c3c2C)cc1 (configuration not stated) do in these assays?
RGS4 block: inactive; RGS4 act: inactive; MrgX1 ag: inactive; MrgX1 PAM: inactive; MrgX1 antagonist: -4.5*

What do the screens show for `CC(=O)c1ccccc1NC(=O)CSc1nnc(Cc2csc(C)n2)o1`?
RGS4 block: inactive; RGS4 act: inactive; MrgX1 ag: inactive; MrgX1 PAM: inactive; MrgX1 antagonist: inactive

How did O=C(NN1C(=O)C2C(c3ccccc3)C=CC(c3ccccc3)C2C1=O)c1ccncc1 (configuration not stated) do in these assays?
RGS4 block: inactive; RGS4 act: inactive; MrgX1 ag: 28*; MrgX1 PAM: inactive; MrgX1 antagonist: inactive

How did O=C(/C=C/c1ccccc1)NC(=S)Nc1ccc2c3c(cccc13)CC2 do in these assays?
RGS4 block: inactive; RGS4 act: inactive; MrgX1 ag: inactive; MrgX1 PAM: inactive; MrgX1 antagonist: -14*

What do the screens show for `Cc1ccccc1OCC(=O)NCCCNC(=O)c1cccnc1`?
RGS4 block: inactive; RGS4 act: inactive; MrgX1 ag: inactive; MrgX1 PAM: inactive; MrgX1 antagonist: inactive

How did CCOc1ccc(OCC(=O)OCC(=O)N(CC(C)C)c2c(N)n(Cc3ccccc3)c(=O)[nH]c2=O)cc1 do in these assays?
RGS4 block: inactive; RGS4 act: inactive; MrgX1 ag: inactive; MrgX1 PAM: inactive; MrgX1 antagonist: inactive

What do the screens show for `O=C1CCc2cc(S(=O)(=O)NCc3ccccc3Cl)cc3c2N1CC3`?
RGS4 block: inactive; RGS4 act: inactive; MrgX1 ag: inactive; MrgX1 PAM: inactive; MrgX1 antagonist: inactive

Results for CCCCNC(=O)C(NS(=O)(=O)c1cccc2nsnc12)c1ccccc1 (configuration not stated) ?
RGS4 block: inactive; RGS4 act: inactive; MrgX1 ag: inactive; MrgX1 PAM: inactive; MrgX1 antagonist: inactive

Results for CSc1ccc(CN(C)C(=O)c2cccc(S(=O)(=O)NCc3ccccc3)c2)cc1 ?
RGS4 block: inactive; RGS4 act: inactive; MrgX1 ag: inactive; MrgX1 PAM: inactive; MrgX1 antagonist: -5.1*

How did Cc1ccc(NC(=O)CC2C(=O)NC3CCCCC3N2C(=O)c2ccc(F)cc2)cc1C (configuration not stated) do in these assays?
RGS4 block: inactive; RGS4 act: inactive; MrgX1 ag: inactive; MrgX1 PAM: inactive; MrgX1 antagonist: inactive

What do the screens show for `O=C(NCCc1ccccc1)c1ccc2c(=O)[nH]c3c(C(=O)NCC4CCCO4)sc(=S)n3c2c1` (configuration not stated)?
RGS4 block: inactive; RGS4 act: inactive; MrgX1 ag: inactive; MrgX1 PAM: inactive; MrgX1 antagonist: inactive

How did Cc1ccc(C)c(C2=NNC(=O)CC2)c1 do in these assays?
RGS4 block: inactive; RGS4 act: inactive; MrgX1 ag: inactive; MrgX1 PAM: inactive; MrgX1 antagonist: inactive

What do the screens show for `C[C@@H]1CN(C2CCN(Cc3nc(C(c4ccccc4)c4ccccc4)no3)CC2)C[C@H](C)O1`?
RGS4 block: inactive; RGS4 act: inactive; MrgX1 ag: inactive; MrgX1 PAM: inactive; MrgX1 antagonist: inactive
